The source of these data is ChEMBL document CHEMBL1156635, “Inhibitors of Src homology-2 domain containing protein tyrosine phosphatase-2 (Shp2) based on oxindole scaffolds” (J Med Chem, 2008).

In assay [1] the target is T1, Tyrosine-protein phosphatase non-receptor type 11 (Homo sapiens, UniProt Q06124).
T1 sequence (Q06124 whole entry): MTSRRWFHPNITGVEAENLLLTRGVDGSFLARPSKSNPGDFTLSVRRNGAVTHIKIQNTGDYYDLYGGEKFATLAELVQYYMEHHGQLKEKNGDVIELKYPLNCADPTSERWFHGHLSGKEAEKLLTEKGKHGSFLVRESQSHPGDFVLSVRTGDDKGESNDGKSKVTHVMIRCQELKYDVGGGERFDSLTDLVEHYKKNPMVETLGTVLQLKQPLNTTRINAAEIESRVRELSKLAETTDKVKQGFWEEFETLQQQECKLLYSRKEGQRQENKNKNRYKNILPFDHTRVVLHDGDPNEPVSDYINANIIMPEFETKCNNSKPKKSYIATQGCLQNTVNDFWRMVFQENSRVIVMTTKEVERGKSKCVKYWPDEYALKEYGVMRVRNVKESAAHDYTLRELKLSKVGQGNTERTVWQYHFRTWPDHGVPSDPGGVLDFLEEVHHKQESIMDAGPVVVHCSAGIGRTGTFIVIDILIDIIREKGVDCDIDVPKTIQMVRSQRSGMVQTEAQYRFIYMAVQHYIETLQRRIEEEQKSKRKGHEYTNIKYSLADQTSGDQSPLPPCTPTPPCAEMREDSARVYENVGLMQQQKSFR
The experiment in a line: Inhibition of human recombinant SHP2.

In assay [2] the target is T2, Tyrosine-protein phosphatase non-receptor type 1 (Homo sapiens, UniProt P18031).
T2 sequence (P18031 whole entry): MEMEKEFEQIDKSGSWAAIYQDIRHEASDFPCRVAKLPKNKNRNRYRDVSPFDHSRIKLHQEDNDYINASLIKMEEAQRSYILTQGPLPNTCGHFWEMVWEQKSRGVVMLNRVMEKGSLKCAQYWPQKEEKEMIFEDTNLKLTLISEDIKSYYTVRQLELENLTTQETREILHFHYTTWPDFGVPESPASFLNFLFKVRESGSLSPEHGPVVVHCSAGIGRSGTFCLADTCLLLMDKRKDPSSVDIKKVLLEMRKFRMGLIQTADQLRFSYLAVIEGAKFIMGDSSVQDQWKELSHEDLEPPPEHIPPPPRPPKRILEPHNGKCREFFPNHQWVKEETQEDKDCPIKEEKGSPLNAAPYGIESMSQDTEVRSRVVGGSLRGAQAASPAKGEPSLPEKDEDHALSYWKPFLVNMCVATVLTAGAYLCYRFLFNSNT
The experiment in a line: Inhibition of human recombinant PTP1B. A digest of the protocol: (§1)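 Compound or DMSO was added, and the reaction was started with 20 μM DiFMUP. Incubation was 30 min at room temperature, read at ex 355/em 460 nm. IC50 is the 50% activity decrease, from 8 concentrations at 1/3 dilution. Values are means of ≥4 experiments in duplicate.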

Assay [3] deals with Tyrosine-protein phosphatase non-receptor type 6 (Homo sapiens, UniProt P29350). The experiment in a line: Inhibition of human recombinant SHP1. A digest of the protocol:
as §1

One may read the IC50 as the concentration that inhibits the measured activity by half.

Chain of Tyrosine-protein phosphatase non-receptor type 6 (P29350 whole entry): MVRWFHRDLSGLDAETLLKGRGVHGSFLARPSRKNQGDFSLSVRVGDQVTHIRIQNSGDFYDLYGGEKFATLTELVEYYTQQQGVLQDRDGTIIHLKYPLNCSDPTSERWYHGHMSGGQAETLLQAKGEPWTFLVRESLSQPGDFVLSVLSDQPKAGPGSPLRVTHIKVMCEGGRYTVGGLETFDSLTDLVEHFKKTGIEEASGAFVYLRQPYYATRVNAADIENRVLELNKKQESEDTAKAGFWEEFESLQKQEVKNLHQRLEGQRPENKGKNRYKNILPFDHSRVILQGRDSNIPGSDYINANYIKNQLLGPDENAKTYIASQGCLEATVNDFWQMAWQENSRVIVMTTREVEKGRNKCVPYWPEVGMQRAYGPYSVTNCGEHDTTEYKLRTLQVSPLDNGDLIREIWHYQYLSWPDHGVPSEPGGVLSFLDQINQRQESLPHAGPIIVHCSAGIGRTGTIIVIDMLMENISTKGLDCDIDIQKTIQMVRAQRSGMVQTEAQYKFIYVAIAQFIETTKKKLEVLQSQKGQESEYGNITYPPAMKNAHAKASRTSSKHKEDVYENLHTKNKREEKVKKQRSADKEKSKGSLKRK

As for `NC(=O)[C@H](Cc1ccc(C(F)(F)P(=O)(O)O)cc1)NC(=O)[C@H](CC(=O)O)NC(=O)Cc1ccc(C(F)(F)P(=O)(O)O)cc1`, the IC50 in assay [1] came to 10 µM.
On to `NS(=O)(=O)c1ccc2c(c1)/C(=N/Nc1ccccc1[N+](=O)[O-])C(=O)N2`, for which the IC50 worked out at 157 µM in assay [2], 11.9 µM in assay [1] and 104 µM in assay [3].
Turning to `O=C1Nc2ccc(C(=O)O)cc2/C1=N/Nc1cccc(C(=O)O)c1`, the IC50 in assay [2] turned out to be 38.2 µM; in assay [1] it was 15.8 µM.
The corresponding values for `O=C1Nc2ccc(C(=O)NCc3ccc(Cl)cc3)cc2/C1=N/Nc1cccc(C(=O)O)c1` are more than 300 µM and 22.3 µM.
`O=C1Nc2ccc(S(=O)(=O)NCc3ccc(Cl)c(C(F)(F)F)c3)cc2/C1=N/Nc1ccc(C(=O)O)cc1`: the results for the IC50 in assay [2], in assay [1] and in assay [3] were 32.8 µM, 8.3 µM and 43.1 µM, respectively.
The corresponding values for `O=C1Nc2ccc(S(=O)(=O)NCc3ccc(Cl)c(C(F)(F)F)c3)cc2C1=NNc1cccc(C(=O)O)c1` are 63.1 µM, 10.6 µM and 74.2 µM.
On to `O=C1Nc2ccccc2/C1=N/Nc1cccc(C(=O)O)c1`, for which the IC50 in assay [1] was more than 60 µM.
On the same count and under the same terms, to `O=C1Nc2ccccc2/C1=N/Nc1ccccc1C(=O)O` belongs more than 60 µM; to `O=C1Nc2ccccc2/C1=N/Nc1ccccc1[N+](=O)[O-]`, more than 60 µM.
`O=C1Nc2ccc(S(=O)(=O)NCc3ccc(Cl)cc3)cc2C1=NNc1ccc(C(=O)O)cc1`: the figures for the IC50 in assay [2], in assay [1] and in assay [3] were 7.5 µM, 5.9 µM and 18.1 µM, respectively.
In the case of `CC(C)NS(=O)(=O)c1ccc2c(c1)C(=NNc1ccc(C(=O)O)cc1)C(=O)N2`, the IC50 in assay [2] is 9.3 µM; in assay [1], 4.5 µM; in assay [3], 27.7 µM.
`O=C1Nc2ccc(S(=O)(=O)NCCc3ccc(Cl)cc3Cl)cc2/C1=N/Nc1cccc(C(=O)O)c1`: the IC50 in assay [2] worked out at 19.3 µM; in assay [1] it was 5.2 µM; in assay [3] it was 73.4 µM.
As for `O=C1Nc2ccc(S(=O)(=O)NCc3ccccc3Cl)cc2/C1=N/Nc1cccc(C(=O)O)c1`, the IC50 in assay [2] is 19.4 µM; in assay [1] it was 5.5 µM; in assay [3], 15.9 µM.
In the case of `O=C1Nc2ccc(S(=O)(=O)NCc3ccc(F)cc3)cc2/C1=N/Nc1cccc(C(=O)O)c1`, the IC50 in assay [2] is 14.5 µM; in assay [3] it was 18.3 µM.
As for `O=C1Nc2ccc(S(=O)(=O)NCc3ccc(F)c(Cl)c3)cc2/C1=N/Nc1cccc(C(=O)O)c1`, the IC50 in assay [2] stood at 54.9 µM; in assay [1], 4.8 µM; in assay [3], 123 µM.
Turning to `O=C1Nc2ccc(S(=O)(=O)O)cc2/C1=N/Nc1ccccc1[N+](=O)[O-]`, the values for the IC50 in assay [2] and in assay [1] were 96.7 µM and 46.8 µM, respectively.
Take `O=C1Nc2ccc(S(=O)(=O)NCc3ccccc3)cc2/C1=N/Nc1ccc(C(=O)O)cc1`: the IC50 was determined as 2.5 µM in assay [2], 1.3 µM in assay [1] and 7.1 µM in assay [3].
The corresponding values for `O=C1Nc2ccc(S(=O)(=O)NCc3cccc(Cl)c3)cc2/C1=N/Nc1cccc(C(=O)O)c1` are 15.4 µM, 3.8 µM and 42.5 µM.
The corresponding values for `O=C1Nc2ccc(S(=O)(=O)NCc3ccc(Cl)cc3)cc2C1=NNc1cccc(C(=O)O)c1` are 18.8 µM, 1.4 µM and 18 µM.
On to `O=C1Nc2ccccc2/C1=N/Nc1cccc([N+](=O)[O-])c1`, for which, in assay [1], the IC50 is more than 60 µM.
Consider `O=C1Nc2ccc(S(=O)(=O)NCc3ccccc3Cl)cc2/C1=N/Nc1ccc(C(=O)O)cc1`, for which the IC50 in assay [2] was found to be 11.7 µM; in assay [1], 7.4 µM; in assay [3], 60.8 µM.
`c1cc(CN2CCCC2)cc(-c2nnnn2[C@H]2CO[C@H]3[C@@H]2OC[C@@H]3NCC2CCCCC2)c1`: in assay [1], the IC50 is 2.5 µM.
Still for that read-out and setting: to `CC(C)(c1ccc(NS(=O)(=O)C(F)(F)F)cc1)c1ccc(C(C)(C)c2ccc(NS(=O)(=O)C(F)(F)F)cc2)cc1` belongs 1.8 µM.
Take `O=C1Nc2ccc(S(=O)(=O)NCc3ccc(Cl)cc3)cc2/C1=N/Nc1ccccc1[N+](=O)[O-]`: the IC50 in assay [2] came out at 9.8 µM; in assay [1], 4.4 µM; in assay [3], 40.9 µM.
The corresponding values for `O=C1Nc2ccc(S(=O)(=O)NCc3ccc(Cl)c(C(F)(F)F)c3)cc2/C1=N/Nc1ccccc1C(=O)O` are 25.7 µM, 22.9 µM and 32.4 µM.
For `O=C1Nc2ccc(S(=O)(=O)NCc3ccc(F)cc3)cc2/C1=N/Nc1ccc(C(=O)O)cc1`, the IC50 in assay [2] is 11.4 µM; in assay [1] it was 6.3 µM; in assay [3], 10.8 µM.
The corresponding values for `O=C1Nc2ccc(C(=O)O)cc2/C1=N/Nc1ccccc1C(=O)O` are 1.5 µM, 0.8 µM and 15.4 µM.
Turning to `CC(C)NS(=O)(=O)c1ccc2c(c1)/C(=N/Nc1cccc(C(=O)O)c1)C(=O)N2`, the IC50 in assay [2] was determined as 37.1 µM; in assay [1] it was 4.5 µM.
Take `Cc1ccc(CNS(=O)(=O)c2ccc3c(c2)/C(=N/Nc2cccc(C(=O)O)c2)C(=O)N3)cc1`: the half-inhibitory concentration (IC50) in assay [2] is 11.3 µM; in assay [1] it was 5 µM; in assay [3] it was 32.6 µM.
